Published values collected from several papers.
Compare with care: the assays were run in different laboratories.
Target: Insulin-like growth factor 1 receptor (IGF1R, Homo sapiens, UniProt P08069)

COc1cc(/C=C/C(=O)CC(=O)/C=C/c2ccc(O)c(OC)c2)ccc1O has an activity vs control of 99% (enzyme activity, inhibitor; 1 µM).
With COc1cc2ncnc(Nc3ccc(Oc4ccccc4)cc3C)c2cc1OC the inhibition was 1% (enzyme activity, inhibitor; 1 µM).
CN(c1ncccc1CNc1nc(Nc2ccc3c(c2)CC(=O)N3)ncc1C(F)(F)F)S(C)(=O)=O gave an inhibition of 97.6% (enzyme activity, inhibitor; 1 µM).
The remaining binding of Cc1nccc(COC(=O)N2C[C@@H]3[C@@H](CNC(=O)c4ccc5[nH]nnc5c4)[C@@H]3C2)n1 is reported as 93% (cell-free assay, competition with immobilised ligand; 1 µM).
The inhibition of CS(=O)(=O)Nc1cccc(-c2csc(NC(=O)CSc3nc4nccnc4c(=O)n3CCc3ccccc3)n2)c1 is reported as 5% (enzyme activity, inhibitor; 10 µM).
With CN1CC(Oc2cnc(C#N)cc2-c2ccn3nc(NC(=O)C4CC4)cc3c2)C1 the inhibition was 9% (enzyme activity, inhibitor; 1 µM).
For Cc1ccc(C(=O)Nc2ccc(CN3CCN(C)CC3)c(C(F)(F)F)c2)cc1C#Cc1cnc2cccnn12, the remaining signal was 84% (cell-free assay; 23.5 nM).
With CN(C(=O)c1ccccc1)c1cc(N(C)c2ccc3c(c2)CCc2ccc(C(=O)NCCN4CCOCC4)cc2C3=O)ccc1F the remaining binding was 90% (cell-free assay, competition with immobilised ligand; 1 µM).
With CC/C(=N\NC(=O)NCc1cccc(O)c1)c1ccc(O)c(C)c1O the inhibition was 3% (enzyme activity, inhibitor; 0.1 µM).
CCN(CC)CCNC(=O)c1c(C)[nH]c(/C=C2\C(=O)Nc3ccc(F)cc32)c1C gave an inhibition of 81% (enzyme activity, inhibitor; 10 µM).
With COc1ccc(Cl)cc1NC(=O)Nc1cc(C)nc2ccccc12 the remaining signal was 94.9% (cell-free assay; 0.5 µM).
Cc1c(NC(=O)c2cc(C(N)=O)nc3cc(F)ccc23)c(C(F)(F)F)nn1Cc1ccc(C#N)cc1 gave a remaining binding of 100% (cell-free assay, competition with immobilised ligand; 1 µM).
With N#CCCc1ccc2c(c1)-c1[nH]c3ccc([N+](=O)[O-])cc3c1CC(=O)N2 the remaining signal was 92.2% (cell-free assay; 0.5 µM).
CNC(=O)c1cc(Oc2ccc(NC(=O)Nc3ccc(Cl)c(C(F)(F)F)c3)cc2)ccn1 has an inhibition of -3% (enzyme activity, inhibitor; 0.3 µM).
With Cc1ccc(NC(=O)c2ccc(C)c(C(F)(F)F)c2)cc1C#Cc1nn(C2CCC(O)CC2)c2ncnc(N)c12 (stereo not drawn) the remaining signal was 66% (cell-free assay; 10 µM).
CN(C)C(=O)Cn1cc(-c2nc(C3(c4ccc(-c5cnc(N)nc5)cc4)CC3)no2)cn1 gave a remaining binding of 85% (cell-free assay, competition with immobilised ligand; 1 µM).
The inhibition of CNCc1ccc(-c2cc(-c3nc(-c4ccc(S(=O)(=O)C(C)C)cc4)cnc3N)on2)cc1 is reported as 2% (enzyme activity, inhibitor; 2 µM).
With Cc1cc(-n2nc(Cc3cc(F)cc(C(F)(F)F)c3)nc2C)ccc1C(N)=O the remaining binding was 98% (cell-free assay, competition with immobilised ligand; 1 µM).
Cc1cc(NC(=O)c2cccc3cc(-c4cccc5[nH]nc(N)c45)ccc23)ccc1F has an activity vs control of 143% (enzyme activity, inhibitor; 0.1 µM).
N#Cc1ccc(Nc2ccc3[nH]c(=O)[nH]c3c2)c(Cl)c1 has a remaining binding of 99% (cell-free assay, competition with immobilised ligand; 1 µM).
With Cc1ccc(C(=O)NCc2ccsc2)cc1C#Cc1cn(C(C)C)c2ncnc(N)c12 the activity vs control was 75% (enzyme activity, inhibitor; 1 µM).
